“Also recorded” adds a separate entry of the source.
Columns and labels:
[1] = tested on: Staphylococcus aureus subsp. aureus Rosenbach, ATCC 29213; assay: Antibacterial growth assay, S. aureus; assay type: cell-based; conditions: for Inhibition of growth of S. aureus: at a concentration of 11.1 μM; for Antibacterial activity against S. aureus: in higher doses (100 μM)
How it was run: (§1)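 A single colony was grown overnight in cation-adjusted Mueller Hinton broth at 37 °C, 250 rpm, then diluted 100-fold. Cultures were grown for 24 h at 37 °C with test compound as a 7-concentration series. A600 was read, followed by a BacTiter-Glo ATP luminescence read. % growth inhibition was normalized to vancomycin/amikacin positive controls and DMSO negative control.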

[2] = Total antioxidant capacity; conditions: CUPRAC, Trolox equivalent, at any one concentration tested, n=2
How it was run: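 Test compounds from DMSO stocks were dispensed acoustically as a 7-concentration series in 384-well plates. Freshly prepared Cu(II)-neocuproine reagent was added, mixed at 650 rpm for 2 min, then incubated sealed at 25 °C. A450 of the Cu(I)-neocuproine chelate was read at 1.5 h and 3 h. A Trolox standard curve was run on every plate, with values expressed as Trolox equivalents (mM). Fold over Trolox was taken as the ratio of linear-regression coefficients; n=2.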

Mycobacterium smegmatis = assay: Antibacterial growth assay, M. smegmatis; assay type: cell-based; conditions: at a high concentration of 300 μM
How it was run: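 Mycobacterium smegmatis grown in Middlebrook 7H9 with OADC at 37 °C, 250 rpm, with test compound as a 7-concentration series. A600 read at 24 h and 48 h, then an ATP luminescence read with BacTiter-Glo. % growth inhibition normalized to vancomycin/amikacin positive controls and DMSO negative control.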

[3] = tested on: Klebsiella pneumoniae subsp. pneumoniae, ATCC 27736; assay: Antibacterial growth assay, K. pneumoniae; assay type: cell-based; conditions: at a concentration of 300 μM
How it was run: as §1

TZM-bl cells = assay: Cytotoxicity to cells in the anti-HIV assay; assay type: cell-based; conditions: toxic to cells in anti-HIV assay
HepG2 cell line = assay: Compound cytotoxicity in ARE assay in HepG2 cell line; assay type: cell-based
[4] = tested on: Nrf2-ARE signaling pathway in HepG2-ARE-Luc cells; assay: ARE-Luciferase reporter assay for Nrf2 activation in HepG2 cell line; assay type: cell-based; conditions: Figure 5B at 10 μM
How it was run: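 HepG2 cells stably carrying an ARE-driven firefly luciferase reporter, seeded at 10,000 cells/well in complete medium (384-well). Test compounds given as a 7-concentration series for 18 h at 37 °C, 5% CO2. Controls were TBHQ and sulforaphane (positive) and DMSO vehicle. Luminescence was read after Steady-Glo for 30 min. Fold induction was taken as treated/vehicle ×100, with vehicle set at 100%; n=2.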

CCR5-dependent BaL virus = assay: Anti-HIV TZM-bl assay, BaL virus; assay type: cell-based, HIV-1; conditions: concentration not stated (any one concentration, Figure 6)
How it was run: (§2)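 TZM-bl cells (HeLa-derived; CD4, CCR5 and CXCR4; Tat-driven luciferase) kept in DMEM with 10% heat-inactivated FBS and gentamicin. Cells seeded at 5000/well onto test compound, then given virus with 8 μg/ml DEAE-dextran. Inoculum was 150,000 RLU equivalents for NL4-3 and 20,000 for BaL.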

[5] = tested on: CXCR4-dependent NL4-3 virus; assay: Anti-HIV TZM-bl assay, NL4-3 virus; assay type: cell-based, HIV-1; conditions: concentration not stated (any one concentration, Figure 6)
How it was run: as §2

Compound: Oc1cc(O)c2c(c1)O[C@H](c1ccc(O)c(O)c1)[C@H](O)C2 [(-)-Epicatechin]
- inhibition at 300 µM ([1]; Staphylococcus aureus, ATCC29213, read-out: Inhibition against S. aureus): > 50%

Compound: OC[C@H]1O[C@@H](Oc2cc3c(O[C@@H]4O[C@H](CO)[C@@H](O)[C@H](O)[C@H]4O)cc(O)cc3[o+]c2-c2ccc(O)c(O)c2)[C@H](O)[C@@H](O)[C@@H]1O [Cyanidin 3,5-O-diglucoside]
- Total antioxidant capacity (TAC) relative to Trolox [2]: greater than 5 fold

Compound: OC[C@H]1O[C@@H](Oc2cc3c(O)cc(O)cc3[o+]c2-c2ccc(O)c(O)c2)[C@H](O)[C@@H](O)[C@H]1O [Cyanidin 3-O-galactoside]
- Total antioxidant capacity (TAC) relative to Trolox [2]: greater than 5 fold

Compound: OC[C@H]1O[C@@H](Oc2cc3c(O)cc(O)cc3[o+]c2-c2ccc(O)c(O)c2)[C@H](O)[C@@H](O)[C@@H]1O [Cyanidin 3-O-glucoside]
- Total antioxidant capacity (TAC) relative to Trolox [2]: greater than 5 fold
- Inhibition of growth of S. aureus [1]: more than 50%

Compound: C[C@@H]1O[C@@H](OC[C@H]2O[C@@H](Oc3cc4c(O)cc(O)cc4[o+]c3-c3ccc(O)c(O)c3)[C@H](O)[C@@H](O)[C@@H]2O)[C@H](O)[C@H](O)[C@H]1O [Cyanidin 3-O-rutinoside]
- Inhibition of M. smegmatis (Mycobacterium smegmatis): more than 50%
- Total antioxidant capacity (TAC) relative to Trolox [2]: greater than 5 fold
- Inhibition of growth of S. aureus [1]: more than 50%

Compound: OC[C@H]1O[C@@H](Oc2cc3c(O)cc(O)cc3[o+]c2-c2ccc(O)c(O)c2)[C@H](O[C@@H]2OC[C@@H](O)[C@H](O)[C@H]2O)[C@@H](O)[C@@H]1O [Cyanidin 3-O-sambubioside]
- Inhibition of M. smegmatis (Mycobacterium smegmatis): more than 50%
- Total antioxidant capacity (TAC) relative to Trolox [2]: greater than 5 fold
- Antibacterial activity against S. aureus [1]: showed antibacterial activity

Compound: OC[C@H]1O[C@@H](O[C@H]2[C@H](Oc3cc4c(O)cc(O)cc4[o+]c3-c3ccc(O)c(O)c3)O[C@H](CO)[C@@H](O)[C@@H]2O)[C@H](O)[C@@H](O)[C@@H]1O [Cyanidin 3-O-sophoroside]
- Total antioxidant capacity (TAC) relative to Trolox [2]: greater than 5 fold
- Inhibition of growth of K. pneumoniae [3]: more than 50%
- Antibacterial activity against S. aureus [1]: showed antibacterial activity

Compound: C[C@@H]1O[C@@H](OC[C@H]2O[C@@H](Oc3cc4c(O)cc(O)cc4[o+]c3-c3cc(O)c(O)c(O)c3)[C@H](O)[C@@H](O)[C@@H]2O)[C@H](O)[C@H](O)[C@H]1O [Delphinidin 3-O-rutinoside]
- Total antioxidant capacity (TAC) relative to Trolox [2]: greater than 5 fold
- Inhibition of growth of S. aureus [1]: more than 50%

Compound: COc1cc(/C=C/C(=O)O)ccc1O [Ferulic acid]
- Total antioxidant capacity (TAC) relative to Trolox [2]: on the same range as Trolox

Compound: O=C(O)c1cc(O)c(O)c(O)c1 [Gallic acid]
- Total antioxidant capacity (TAC) relative to Trolox [2]: greater than 5 fold
- Cytotoxicity concentration (TZM-bl cells): 80.42 ± 0.57 µM

Compound: O=c1c(O[C@@H]2O[C@H](CO)[C@H](O)[C@H](O)[C@H]2O)c(-c2ccc(O)c(O)c2)oc2cc(O)cc(O)c12 [Hyperoside (Quercetin 3-galactoside), Hyperoside (quercetin 3-galactoside)]
- Total antioxidant capacity (TAC) relative to Trolox [2]: greater than 5 fold

Compound: COc1cc(-c2oc3cc(O)cc(O)c3c(=O)c2O[C@@H]2O[C@H](CO)[C@@H](O)[C@H](O)[C@H]2O)ccc1O [Isorhamnetin 3-O-glucoside]
- Cytotoxicity to the cells in ARE assay (HepG2 cell line): non-cytotoxic to the cells
- ARE activation [4]: activated ARE activity
- Total antioxidant capacity (TAC) relative to Trolox [2]: on the same range as Trolox

Compound: COc1cc(-c2oc3cc(O)cc(O)c3c(=O)c2O)ccc1O [Isorhamnetin]
- Total antioxidant capacity (TAC) relative to Trolox [2]: greater than 5 fold
- Cytotoxicity concentration (TZM-bl cells): 3.042 ± 0.27 µM

Compound: C[C@H]1O[C@H](OC[C@H]2O[C@@H](Oc3c(-c4ccc(O)cc4)oc4cc(O)cc(O)c4c3=O)[C@H](O)[C@@H](O)[C@@H]2O)[C@@H](O)[C@@H](O)[C@@H]1O [Kaempferol 3-O-rutinoside]
- Total antioxidant capacity (TAC) relative to Trolox [2]: on the same range as Trolox

Compound: O=c1c(O[C@@H]2O[C@H](CO)[C@@H](O)[C@H](O)[C@H]2O)c(-c2ccc(O)cc2)oc2cc(O)cc(O)c12 [Kaempferol 3-glucoside, Kaempferol 3-glucoside (astragalin)]
- Total antioxidant capacity (TAC) relative to Trolox [2]: on the same range as Trolox

Compound: O=c1c(O)c(-c2ccc(O)cc2)oc2cc(O)cc(O)c12 [Kaempferol]
- Inhibition of HIV strain BaL (CCR5-dependent BaL virus): didn’t significantly inhibit
- Cytotoxicity to the cells in ARE assay (HepG2 cell line): non-cytotoxic to the cells
- ARE activation [4]: activated ARE activity; also recorded: highest level of ARE activation
- Inhibition of HIV strain NL4-3 [5]: more than 65%
- Cytotoxicity concentration (TZM-bl cells): 11.00 ± 0.62 µM

Compound: O=c1cc(-c2ccc(O)c(O)c2)oc2cc(O)cc(O)c12 [Luteolin]
- Inhibition of HIV strain BaL (CCR5-dependent BaL virus): more than 90%
- ARE activation [4]: activated ARE activity
- Inhibition of HIV strain NL4-3 [5]: more than 90%
- Cytotoxicity concentration (TZM-bl cells): 4.28 ± 0.45 µM

Compound: O=c1c(O)c(-c2cc(O)c(O)c(O)c2)oc2cc(O)cc(O)c12 [Myricetin]
- Total antioxidant capacity (TAC) relative to Trolox [2]: greater than 5 fold
- Cytotoxicity concentration (TZM-bl cells): higher than 100 μM

Compound: O=C1C[C@@H](c2ccc(O)cc2)Oc2cc(O)cc(O)c21 [Naringenin]
- Cytotoxicity to the cells in ARE assay (HepG2 cell line): non-cytotoxic to cells
- ARE activation [4]: activated ARE activity
- Total antioxidant capacity (TAC) relative to Trolox [2]: on the same range as Trolox

Compound: O=C(/C=C/c1ccc(O)c(O)c1)O[C@@H]1C[C@@](O)(C(=O)O)C[C@@H](O)[C@@H]1O [Neochlorogenic acid (3-caffeoylquinic acid)]
- Total antioxidant capacity (TAC) relative to Trolox [2]: greater than 5 fold

Compound: OC[C@H]1O[C@@H](Oc2cc3c(O)cc(O)cc3[o+]c2-c2ccc(O)cc2)[C@H](O)[C@@H](O)[C@@H]1O [Pelargonidin 3-O-glucoside]
- Inhibition of growth of K. pneumoniae [3]: more than 50%
- Antibacterial activity against S. aureus [1]: showed antibacterial activity

Compound: COc1cc(-c2[o+]c3cc(O)cc(O)c3cc2O[C@@H]2O[C@H](CO)[C@@H](O)[C@H](O)[C@H]2O)ccc1O [Peonidin 3-O-glucoside]
- Inhibition of growth of K. pneumoniae [3]: more than 50%
- Antibacterial activity against S. aureus [1]: showed antibacterial activity

Compound: O=c1c(O[C@@H]2O[C@H](CO)[C@@H](O)[C@H](O)[C@H]2O)c(-c2ccc(O)c(O)c2)oc2cc(O)cc(O)c12 [Quercetin-3-β-D-glucoside (hirsutrin), Quercetin-3-β-D-glucoside]
- Total antioxidant capacity (TAC) relative to Trolox [2]: greater than 5 fold

Compound: O=c1c(O)c(-c2ccc(O)c(O)c2)oc2cc(O)cc(O)c12 [Quercetin]
- Inhibition of HIV strain BaL (CCR5-dependent BaL virus): didn’t significantly inhibit
- Cytotoxicity to the cells in ARE assay (HepG2 cell line): non-cytotoxic to the cells
- ARE activation [4]: activated ARE activity
- Total antioxidant capacity (TAC) relative to Trolox [2]: greater than 5 fold
- Antibacterial activity against S. aureus [1]: showed antibacterial activity
- Inhibition of HIV strain NL4-3 [5]: more than 65%
- Cytotoxicity concentration (TZM-bl cells): 26.41 ± 3.91 µM

Compound: O=C(O)C=Cc1ccc(O)cc1 [p-Coumaric acid]
- Total antioxidant capacity (TAC) relative to Trolox [2]: on the same range as Trolox
